ChEMBL document CHEMBL3259621, “Novel merosesquiterpene exerts a potent antitumor activity against breast cancer cells in vitro and in vivo” (Eur J Med Chem, 2014)
Active and inactive are the calls of the source. The rule behind the calls is not given here.

What was measured:
Mus musculus [1] = assay: Toxicity in C57BL/6 mouse allografted with mouse E0771 cells assessed as survival at 5 to 15 mg/kg, po; format: organism-based; parameters: dose 5-15 mg/kg, route oral; conditions: in vivo
How it was run: (§1)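 C57BL/6 mice (10 per group) injected subcutaneously in the right side with 1 × 10⁶ E0771 cells. At day 9, with tumours at 75 mm³, mice were randomised to oral vehicle (1% methylcellulose) or 5, 10 or 15 mg/kg on six occasions. Animals were monitored to day 42 for survival and for signs of toxicity such as hair loss or diarrhoea.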

[2] = target: Mitogen-activated protein kinase; ERK1/ERK2 (Homo sapiens) (UniProt P27361+P28482); assay: Increase of p44/42 MAPK phosphorylation in human MCF7 cells at 2 uM after 4 to 24 hrs by Western blotting analysis relative to control; format: cell-based
Sequence of Mitogen-activated protein kinase; ERK1/ERK2 (Homo sapiens) (P27361 whole entry, looked up): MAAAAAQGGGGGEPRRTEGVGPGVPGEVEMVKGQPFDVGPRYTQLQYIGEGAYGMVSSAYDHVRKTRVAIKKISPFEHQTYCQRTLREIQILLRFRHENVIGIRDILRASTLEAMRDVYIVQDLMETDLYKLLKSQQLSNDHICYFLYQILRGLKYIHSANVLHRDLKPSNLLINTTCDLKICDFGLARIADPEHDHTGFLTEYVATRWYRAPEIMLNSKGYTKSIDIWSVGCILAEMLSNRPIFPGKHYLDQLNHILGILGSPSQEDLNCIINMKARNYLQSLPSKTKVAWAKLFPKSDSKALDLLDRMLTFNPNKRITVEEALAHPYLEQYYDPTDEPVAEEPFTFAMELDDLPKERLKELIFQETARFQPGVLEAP
Sequence of Mitogen-activated protein kinase; ERK1/ERK2 (Homo sapiens) (P28482 whole entry, looked up): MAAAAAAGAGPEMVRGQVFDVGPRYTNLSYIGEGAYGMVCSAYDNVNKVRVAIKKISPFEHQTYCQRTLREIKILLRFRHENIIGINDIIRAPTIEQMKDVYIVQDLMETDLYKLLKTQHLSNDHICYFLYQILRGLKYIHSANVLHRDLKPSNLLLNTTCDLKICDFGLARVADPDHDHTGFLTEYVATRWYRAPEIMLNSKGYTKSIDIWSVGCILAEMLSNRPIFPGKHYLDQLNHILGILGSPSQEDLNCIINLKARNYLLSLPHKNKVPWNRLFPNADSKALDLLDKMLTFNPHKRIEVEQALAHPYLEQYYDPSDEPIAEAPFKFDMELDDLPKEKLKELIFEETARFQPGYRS
How it was run: (§2)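 MCF-7 seeded at 5 × 10⁴/cm² and exposed at 24 h to 2 µM compound for 0, 4, 8, 16 and 24 h. Lysates separated on 12% SDS gels, transferred to nitrocellulose, blocked in 5% milk. Primary antibodies applied overnight at 4 °C, then secondary 1 h at room temperature. Detection by ECL chemiluminescence with β-actin as loading reference.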

[3] = Therapeutic index, ratio of IC50 for human MCF10A cells to IC50 for human MCF7 cells; format: cell-based, MCF-10A; conditions: MCF10A cells versus MCF7 cells, read-out: Ratio IC50
MCF7 [4] = assay: Induction of apoptosis in human MCF7 cells assessed as reduction in c-myc expression at 2 uM after 16 hrs by Western blotting analysis relative to control; format: functional; parameters: scale not given: the % may be the effect or the level left; how it was run: as §2
MCF7 [5] = assay: Induction of apoptosis in human MCF7 cells assessed as early apoptotic cells at 2 uM after 48 hrs by annexin V staining-based flow cytometry (reference value: 0.205 %); format: functional
MCF7 [6] = assay: Induction of apoptosis in human MCF7 cells assessed as reduction in c-myc expression at 2 uM after 24 hrs by Western blotting analysis relative to control; format: functional; parameters: scale not given: the % may be the effect or the level left; how it was run: as §2
MCF7 [7] = assay: Cell cycle arrest in human MCF7 cells assessed as accumulation at […] phase at 3 uM after 48 hrs by propidium iodide/RNAse staining-based FACS analysis (reference value: 8.02 %); format: functional
MCF7 [8] = assay: Induction of apoptosis in human MCF7 cells assessed as increase in phosphorylated p53 level at 2 uM after 4 to 24 hrs by Western blotting analysis relative to control; format: functional, cell-based; how it was run: as §2
A549 = assay: Cytotoxicity against human A549 cells after 3 days by SRB assay; format: functional, cell-based; conditions: A549, 72 h
How it was run: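 Cells seeded in quadruplicate at 5 × 10³ cells/cm². Compound added at 24 h over increasing concentrations for 3 days. Cells fixed with cold 10% TCA, stained with 0.4% sulforhodamine B in 1% acetic acid, dye solubilized in 10 mM Tris pH 10.5, OD read at 492 nm. IC50 taken by linear interpolation of the semi-log dose-response curve. DMSO below 0.1% final.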

MCF7 [9] = assay: Cell cycle arrest in human MCF7 cells assessed as accumulation at […] phase after 48 hrs by propidium iodide/RNAse staining-based FACS analysis; format: functional
MCF7 [10] = assay: Cell cycle arrest in human MCF7 cells assessed as accumulation at G0-G1 phase at 3 uM after 24 hrs by propidium iodide/RNAse staining-based FACS analysis (reference value: 42.34 %); format: functional
MCF7 [11] = assay: Cell cycle arrest in human MCF7 cells assessed as accumulation at S phase at 3 uM after 24 hrs by propidium iodide/RNAse staining-based FACS analysis (reference value: 49.46 %); format: functional
MCF7 [12] = assay: Cytotoxicity against human MCF7 cells assessed as reduction in cell viability at 3 uM after 3 days by SRB assay relative to control; format: functional
How it was run: (§3)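 MCF-7 seeded at high density (5 × 10⁴/cm²) and treated at 24 h with compound for 3 days, with or without 20 mM NAC. Viable cells quantified by sulforhodamine B staining, OD 492 nm. Viability reduction expressed versus untreated controls.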

[13] = Therapeutic index, ratio of IC50 for human CCD-18Co cells to IC50 for human T84 cells; format: cell-based, T84; CCD-18Co; conditions: CCD-18Co cells versus T84 cells, read-out: Ratio IC50
SW480 = assay: Cytotoxicity against human SW480 cells after 3 days by SRB assay; format: functional, cell-based; conditions: SW480, 72 h
How it was run: (§4)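 Cells seeded at 5 × 10³ cells/cm² in quadruplicate and, after 24 h, treated with increasing concentrations for 3 days. Compounds diluted from DMSO stock, final DMSO <0.1% v/v. Cells were fixed with cold 10% TCA, stained with 0.4% sulforhodamine B in 1% acetic acid, and dye solubilised in 10 mM Tris-base pH 10.5. OD read at 492 nm. IC50 obtained by linear interpolation on a semi-log dose-response curve.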

Mus musculus [14] = assay: Toxicity in C57BL/6 mouse allografted with mouse E0771 cells assessed as diarrhea at 5 to 15 mg/kg, po; format: organism-based; parameters: dose 5-15 mg/kg, route oral; conditions: in vivo; how it was run: as §1
MCF7 [15] = assay: Cell cycle arrest in human MCF7 cells assessed as accumulation at G0-G1 phase at 1 uM after 24 hrs by propidium iodide/RNAse staining-based FACS analysis (reference value: 42.34 %); format: functional
MCF7 [16] = assay: Cell cycle arrest in human MCF7 cells assessed as accumulation at G2-M phase at 3 uM after 24 hrs by propidium iodide/RNAse staining-based FACS analysis (reference value: 8.20 %); format: functional
HT-29 = assay: Cytotoxicity against human HT-29 cells after 3 days by SRB assay; format: functional, cell-based; conditions: HT-29, 72 h; how it was run: as §4
MCF7 [17] = assay: Cell cycle arrest in human MCF7 cells assessed as accumulation at S phase at 2 uM after 24 hrs by propidium iodide/RNAse staining-based FACS analysis (reference value: 49.46 %); format: functional
RKO = assay: Cytotoxicity against human RKO cells after 3 days by SRB assay; format: functional, cell-based; conditions: 72 h; how it was run: as §4
MCF7 [18] = assay: Cell cycle arrest in human MCF7 cells assessed as accumulation at […] phase at 2 uM after 48 hrs by propidium iodide/RNAse staining-based FACS analysis (reference value: 8.02 %); format: functional
[19] = Antitumor activity against mouse E0771 cells allografted in C57BL/6 mouse assessed as mean tumor volume at 5 to 15 mg/kg, po measured on day 42 relative to vehicle-treated control; format: functional; conditions: dose mg/kg 5-15
How it was run: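 C57BL/6 mice (40) injected subcutaneously in the right side with 1 × 10⁶ E0771 cells. At day 9, with tumors at 75 mm³, randomized into four groups of 10 and dosed orally six times with vehicle (1% methylcellulose) or compound at 5, 10 or 15 mg/kg. Tumor volume followed to day 42.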

MCF7 [20] = assay: Cytotoxicity against human MCF7 cells assessed as reduction in cell viability after 3 days by SRB assay; format: functional, cell-based; how it was run: as §3
[21] = Therapeutic index, ratio of IC50 for human CCD-18Co cells to IC50 for human HT-29 cells; format: cell-based; conditions: CCD-18Co cells versus HT-29 cells, read-out: Ratio IC50
MDA-MB-231 = assay: Cytotoxicity against human MDA-MB-231 cells after 3 days by SRB assay; format: functional, cell-based; conditions: MDA-MB-231, 72 h; how it was run: as §4
[22] = Therapeutic index, ratio of IC50 for human CCD-18Co cells to IC50 for human SW480 cells; format: cell-based; conditions: CCD-18Co cells versus SW480 cells, read-out: Ratio IC50
[23] = Cytotoxicity against human CCD-18Co cells after 3 days by SRB assay; format: cell-based; conditions: 72 h; how it was run: as §4

Question: Which Activity (Mus musculus [1]) does the source give for `C=C1CC[C@@H]2[C@](C)(CCC[C@]2(C)C(=O)OC)[C@H]1Cc1c(C)ccc2c1C(=O)C=CC2=O` here?
Answer: Non-toxic

Question: And the Activity [2]?
Answer: Active

Question: What about the selectivity ratio [3] of the same molecule?
Answer: 9

Question: What about the Activity (MCF7 [4]) of the same molecule?
Answer: 50%

Question: And the Activity (MCF7 [5])?
Answer: 12.5%

Question: What about the Activity (MCF7 [6]) of the same molecule?
Answer: 80%

Question: And the Activity (MCF7 [7])?
Answer: 39.91%

Question: And the Activity (MCF7 [8])?
Answer: Active

Question: And the IC50 (A549)?
Answer: 1380 nM

Question: And the Activity (MCF7 [9])?
Answer: Dose-dependent effect

Question: What about the Activity (MCF7 [10]) of the same molecule?
Answer: 75.7%

Question: What about the Activity (MCF7 [11]) of the same molecule?
Answer: 4.25%

Question: And the viability (MCF7 [12])?
Answer: 23.26%

Question: And the selectivity ratio [13]?
Answer: 0.59

Question: And the IC50 (SW480)?
Answer: 920 nM

Question: And the Activity (Mus musculus [14])?
Answer: Non-toxic

Question: And the Activity (MCF7 [15])?
Answer: 51.4%

Question: And the Activity (MCF7 [16])?
Answer: 5.08%

Question: What about the IC50 (HT-29) of the same molecule?
Answer: 1970 nM

Question: And the Activity (MCF7 [17])?
Answer: 29.15%

Question: And the IC50 (RKO)?
Answer: 590 nM

Question: What about the Activity (MCF7 [18]) of the same molecule?
Answer: 31.09%

Question: And the “fold change (FC)” value [19]?
Answer: 2.4

Question: And the Activity (MCF7 [20])?
Answer: Dose-dependent effect

Question: What about the selectivity ratio [21] of the same molecule?
Answer: 0.17

Question: And the IC50 (MDA-MB-231)?
Answer: 460 nM

Question: And the selectivity ratio [22]?
Answer: 0.36

Question: And the IC50 [23]?
Answer: 330 nM
